Reference: PubChem BioAssay AID504392 (Broad Institute, 2011)
Values without a mark were called inactive.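 The calls were made as follows: active = fitted curve rising past 10% caspase activation at or below the top valid dose; inactive = activity opposite to the expected rise, or the rest.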

Assay: apoptosis induction in mouse embryonic fibroblasts – cell-based, wild-type MEF, caspase luminescence, dry powder, set 2, counter-screen for Bcl2-A1 inhibitor project, dose response (AID 504392)
Details: CaspaseGlo luminescence, 3 h; series mostly up to 35 µM; caspase activation: at the top concentration
How it was run: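 Material: wild-type mouse embryonic fibroblasts, not A1–BIM primed; Timing: 3 h 37 °C exposure, 30 min cooling, 1 h incubation; Detection: luminescence with CaspaseGlo caspase reagent; Read-out: caspase activation.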

Row | Structure (SMILES) | caspase activation
1 | Cc1ccc(Sc2c([N+](=O)[O-])c(=O)oc3ccccc23)cc1 | -1.99%
2 | O=c1oc2ccccc2c(Nc2cc(Cl)cc(Cl)c2)c1[N+](=O)[O-] | -0.747%
3 | Cc1ccc(Nc2c([N+](=O)[O-])c(=O)n(C)c3ccccc23)cc1 | 0.135%
4 | CCOC(=O)N1CCN(c2c([N+](=O)[O-])c(=O)n(C)c3ccccc23)CC1 | 0.376%
5 | CCOCCCNc1c([N+](=O)[O-])c(=O)n(C)c2ccccc12 | -0.369%
6 | Cn1c(=O)c([N+](=O)[O-])c(Oc2ccccc2)c2ccccc21 | 0.176%
7 | O=c1oc2ccccc2c(Sc2ccccc2)c1[N+](=O)[O-] | -2.63%
8 | Cn1c(=O)c([N+](=O)[O-])c(Cl)c2ccccc21 | -0.325%
9 | Cc1ccc(Sc2cc(=O)n(C)c3ccccc23)cc1 | -2.63%
10 | CN1C(=O)C(C)(C)N(Cc2ccccc2)c2ccccc21 | -0.09%
11 | Cc1ccc(Sc2c([N+](=O)[O-])cnc3ccccc23)cc1 | 0.971%
12 | O=C(Oc1cccc(/C=N/Nc2nc(Nc3ccccc3)nc(N3CCOCC3)n2)c1)c1ccco1 | 0.185%
13 | Cc1ccc(Nc2c([N+](=O)[O-])c(=O)oc3ccccc23)cc1 | 0.158%
14 | Cn1c(=O)c([N+](=O)[O-])c(-n2cnc3ccccc32)c2ccccc21 | 2.49%
15 | O=[N+]([O-])c1cnc2ccccc2c1Sc1ccccc1 | -0.231%
16 | O=c1oc2ccccc2c(Cl)c1[N+](=O)[O-] | -2.49%
17 | Cn1c(=O)c([N+](=O)[O-])c(Nc2ccc(Cl)cc2)c2ccccc21 | 0.621%
18 | CCSc1c([N+](=O)[O-])c(=O)oc2ccccc12 | -0.856%
19 | O=c1oc2ccccc2c(N2CCCCC2)c1[N+](=O)[O-] | -1.15%
20 | Cc1ccc(Sc2c([N+](=O)[O-])c(=O)n(C)c3ccccc23)cc1 | 1.94%
